# Screening data as filed in PubChem BioAssay.
# Most compounds without a hit are left out; they make up all but 1.4% or so of the library.
# Rin1-Abl PPI inh: inhibitors of Rin1-Abl protein binding, primary screen, biochemical, TR-FRET | 360,000 tested, 0.4% active | inhibition, % at 7.35 µM | Tyrosine-protein kinase ABL1 (Homo sapiens) + Ras and Rab interactor 1 (Homo sapiens), …; in the data active = inhibition above about 5%, passing the limit was not always enough
# TbMetRS inhib: T. brucei MetRS inhibitors, primary screen, biochemical, luminescence; methionyl-tRNA synthetase (Trypanosoma brucei brucei); purified T. brucei MetRS, ATP depletion, Kinase-Glo luminescence; inhibition, % at 11.9 µM; 360,000 tested, 0.4% active; AID 624268, 2012;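 active = inhibition above a per-plate cutoff of the control wells' mean inhibition plus 3 SD, cut at about 5.5% in these data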;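 note: 0% = DMSO wells median and 100% = median of wells with control inhibitor compound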
#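 Measured by: Kinase-Glo luciferase luminescence reporting remaining unconsumed ATP. Material: purified T. brucei MetRS enzyme. Doses: 11.9 µM compound single dose, 0.9% DMSO. Medium: HEPES buffer containing pyrophosphatase, BSA, spermine, DTT. Times: 15 min preincubation, 2 h reaction, all 25 °C. Reagent: methionine, ATP and bulk E. coli tRNA.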
# ATG4B inh: ATG4B protease inhibitors, primary screen, biochemical, fluorescence, uHTS | ATG4B cleavage of LC3-PLA2, NBD-HPC fluorescence, 1 h | 340,000 tested, 0.51% active | Cysteine protease ATG4B (Homo sapiens), Q9Y4P1 | inhibition, % at 8.33 µM | AID 504462, 2011; in the data active = inhibition above about 40%
# UCH37 inh: inhibitors of human UCH37 deubiquitinase, primary screen, biochemical, Ub-AMC cleavage, fluorescence. purified proteasome/UCH37. inhibition, % (test concentration not listed). 330,000 tested, 0.33% active;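 active = mean inhibition over replicate wells above about 20%, limit read from the data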;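 note: 0% = compound-free wells with enzyme and 100% = wells lacking proteasome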
# Target sequence (Q9Y5K5 whole entry, looked up): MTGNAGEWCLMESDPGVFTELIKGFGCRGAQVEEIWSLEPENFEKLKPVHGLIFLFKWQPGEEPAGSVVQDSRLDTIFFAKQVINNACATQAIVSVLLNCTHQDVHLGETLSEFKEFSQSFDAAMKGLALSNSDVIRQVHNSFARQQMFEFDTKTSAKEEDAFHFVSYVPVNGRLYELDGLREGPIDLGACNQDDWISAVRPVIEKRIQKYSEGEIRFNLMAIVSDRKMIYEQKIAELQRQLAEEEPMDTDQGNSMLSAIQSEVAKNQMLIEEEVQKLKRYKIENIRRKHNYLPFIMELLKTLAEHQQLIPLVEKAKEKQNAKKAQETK
#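 Test system – human UCH37 enzyme supplied as purified proteasome complex · Incubation – 30 min preincubation with enzyme, 25 min cleavage at room temperature · Detection – AMC fluorescence from Ub-AMC cleavage, excitation 355 nm, emission 460 nm · Benchmarks – no-proteasome wells (full inhibition) and compound-free wells (no inhibition)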
# Rin1 Abl conf: Rin1-Abl binding inhibitor retest, confirmation, biochemical, TR-FRET; shares compounds with Rin1-Abl PPI inh; purified proteins; inhibition, % at 7.35 µM; 1,300 tested, 49% active
# GFP quencher: GFP fluorescence inhibitors and quenchers, artefact control for Rin1-Abl interaction inhibitor project, biochemical. shares compounds with Rin1-Abl PPI inh. inhibitors/quenchers counterscreen. inhibition, % at 6.75 µM. 1,300 tested, 8.5% active. AID 602125, 2011;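 note: ABL1-eGFP fusion protein alone without its partner RIN1-SBP; 0% = protein with vehicle and 100% = wells lacking protein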
# GFP quench DR: GFP fluorescence inhibitors and quenchers, dose response, artefact control for Rin1-Abl interaction inhibitor project, biochemical. shares compounds with Rin1-Abl PPI inh. GFP fluorescence interference/quenching counterscreen. IC50, µM. 230 tested, under 10 active. AID 602182, 2012; call rule not given here;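 note: ABL1-eGFP fusion protein alone without its RIN1 binding partner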
# Numbers without * were called inactive; nt = not tested or not shown. Cut-off read from the data, not from the text of the source, unless noted: active = inhibition above about 6.5%; inactive = the rest.
SMILES,Rin1-Abl PPI inh,TbMetRS inhib,ATG4B inh,UCH37 inh,Rin1 Abl conf,GFP quencher,others
COc1ccc(OCC(=O)OCCN2C(=O)c3ccccc3C2=O)cc1,10*,0,-3,5,-1,1,
N=C1C(=O)OCC1c1cc(Cl)ccc1NC(=O)Nc1ccccc1 (stereo not given),4,3,2,-1,nt,nt,
O=C(CCN1C(=O)[C@@H]2Cc3ccccc3CN2C1=O)NCc1ccc(Cl)cc1,29*,0,-5,-2,-1,0,
Cn1c(N)cc(=O)n(Cc2ccccc2)c1=O,1,0,-7,1,nt,nt,
c1ccc(CN2CCC(Nc3ncnc4sccc34)CC2)cc1,-2,-1,-6,3,nt,nt,
CCN(CC)c1ccc2cc(C(=O)NNC(=O)c3ccc(S(=O)(=O)N4CCCCC4)cc3)c(=O)oc2c1,4.7*,-2,-7,-24,-1,-1,
O=C(CCN1C(=O)[C@@H]2Cc3ccccc3CN2C1=O)N[C@H](Cc1ccccc1)C(=O)O,0,0,-5,5,nt,nt,
COc1ccc(CC(=O)OCC(=O)NC(=O)Nc2ccccc2F)cc1,8.9*,0,3,-1,0,-1,
CC1CCCN(C(=O)COC(=O)Cc2c[nH]c3ccccc23)C1 (stereo not given),2,0,4,2,nt,nt,
CC1(C)Cc2nc3sc4c(=O)[nH]cnc4c3cc2CS1,45*,-1,1,-1,41*,0,GFP quench DR=>68
CC(=O)Nc1ccc(C(=O)N/N=C/c2ccc(F)cc2)cc1,10*,-1,3,nt,3,-1,
COc1ccc(Nc2nc(-c3cccc([N+](=O)[O-])c3)nc3ccccc23)cc1,5.7*,-1,28,6,-1,0,
CCOC(=O)C1(Cc2ccc(OC)cc2)CCN(C(=O)CN2CCOC2=O)CC1,-4,0,8,4,nt,nt,
CN1CCN(C(=O)c2cccc(-c3ccc4nncn4c3)c2)CC1,-5,0,nt,nt,nt,nt,
CN(C)c1ccc(O)c2c1CC1CC3[C@@H](N(C)C)C(=O)C(C(N)=O)C(=O)[C@]3(O)C(=O)C1C2=O (stereo not given in full),13*,0,-7,5,7.8*,3,
CC1=C(C(=O)OC(C)C)C(c2coc3ccccc3c2=O)C2=C(CCCC2=O)N1 (stereo not given),-2,-1,-9,9,nt,nt,
CC(=O)c1sc(NC(=O)c2ccc(Br)o2)nc1C,12*,0,0,6,-4,1,
O=C(c1ccc2c(c1)OCO2)N1CCN(c2ncccn2)CC1,5.3*,-1,-2,-2,-1,-3,
Cc1csc2c(NC3CCN(Cc4ccccc4)CC3)ncnc12,5.6*,0,1,7,0,0,
CC(=O)c1sc(NC(=O)c2ccc(Cn3cc(Br)cn3)o2)nc1C,-5,1,-2,1,nt,nt,
Cc1ccc(-c2nn3c(-c4ccco4)nnc3c3ccccc23)cc1S(=O)(=O)NCC1CCCO1 (stereo not given),11*,0,-11,-45,27*,1,GFP quench DR=>68
COc1ccc(/C=C/CN2CCC(Oc3ccc(C(=O)N4CCCCC4)cc3)CC2)cc1,7.2*,-1,4,2,3,-1,
CCCCSc1cc(=O)[nH]c(N)n1,29*,-1,6,2,21*,-2,GFP quench DR=>68
COc1ccc2[nH]cc(C(=O)C(=O)N3CCCCC3)c2c1,-3,-1,-14,4,nt,nt,
O=C(CCn1c(=O)oc2ccccc21)NC1=NCCS1,10.0*,0,-9,1,-2,0,
SMILES,Rin1-Abl PPI inh,TbMetRS inhib,ATG4B inh,UCH37 inh,Rin1 Abl conf,GFP quencher,others
CC(=O)c1cccc(N(CC(=O)NC2CCCC2)C(=O)c2ccc(C)s2)c1,7.5*,-1,-4,1,-1,-1,
CN1CCN(c2cc(-c3cc(O)c4ncccc4c3)ccn2)CC1,14*,0,0,5,17*,10.0*,
S=c1[nH]ncn1NCc1ccc(Cl)cc1Cl,1,0,1,2,nt,nt,
CC1/C(=N/O)C(CN(C)C)C2CC1C2(C)C (stereo not given),-3,-1,18,nt,nt,nt,
CSc1nc2sc3c(c2c(=O)[nH]1)CCC3,5.8*,0,-6,-1,-3,-1,
CC(=O)Nc1cccc(-c2ccnc3c2CC(C)(C(=O)NCc2cccc(Cl)c2)O3)c1 (stereo not given),0,0,nt,nt,nt,nt,
COC(=O)CCSCc1cn2cc(Cl)ccc2n1,39*,0,-8,0,44*,1,GFP quench DR=>68
CN(C)c1ccc(O)c2c1CC1CC3C(N(C)C)C(=O)C(C(N)=O)=C(O)[C@@]3(O)C(=O)C1=C2O (stereo not given in full),9,0,-2,1,nt,nt,
Cc1ccc(S(=O)(=O)Nc2cccc3c2O[C@H](CN(C)Cc2ccc(-c4ccccc4)cc2)[C@@H](C)CN([C@H](C)CO)C3=O)cc1,10*,0,-7,6,9.7*,0,
C[C@H](CO)N1C[C@H](C)[C@@H](CN(C)Cc2ccccc2)Oc2c(NS(=O)(=O)c3ccc(F)cc3)cccc2C1=O,0,0,-10,3,nt,nt,
Cc1cc(=O)n(C2CCS(=O)(=O)C2)[nH]1 (stereo not given),12*,1,7,0,0,-1,
O=S(=O)(c1ccc(Cl)cc1)N1CCC2(CC1)OCCO2,12*,0,-6,3,0,-2,
Cc1ccc(NC(=O)Cc2ccccc2)c(C)c1,nt,nt,nt,2,nt,nt,
CC(C(=O)O)N1C(=O)/C(=C/C=C/c2ccco2)SC1=S (stereo not given),13*,1,72*,2,9.7*,20*,
C[C@H](CO)N1C[C@H](C)[C@@H](CN(C)Cc2ccc(-c3ccccc3)cc2)Oc2c(NS(=O)(=O)c3ccccc3)cccc2C1=O,14*,-1,-14,2,9.6*,0,
COc1ccc(NC(=O)Nc2cc(C)ccc2OC)cc1,5.9*,-1,-2,2,-1,-2,
Cc1nc(SCC(=O)c2cc3ccccc3oc2=O)c(C#N)c(-c2cccs2)c1C(=O)Nc1ccccc1,-1,0,3,-45,nt,nt,
